This is a sample that favours compounds with a hit; in the whole collection about 1.9% have one here.
proCasp3 act: procaspase-3 (human) activation | recombinant procaspase-3 D3A, Ac-DEVD-pNA absorbance 405 nm | AID 463141 | activation, % at 8.5 µM | 330,000 tested, 0.11% active | P42574;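 active = activation above the mean of all tested compounds plus 3 SD, cut at about 21% in these data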
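System: Procaspase-3 D3A mutant. Medium: Zinc-free 300 mM NaCl, 50 mM HEPES, 0.01% Triton X-100. Schedule: 1 h preincubation plus 2 h reaction at 25 °C. Measured by: 405 nm absorbance of p-nitroaniline, reads at 0 and 120 min. Read-out: percent activation relative to control range.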
PLC-beta3 inh: inhibitors of human phospholipase C beta3; Q01970; 370,000 tested, 0.18% active; Purified PLC-beta3, fluorogenic substrate, fluorescence; inhibition, % at 12.2 µM; in the data active = inhibition above about 11%
proCasp7 act: counter-screen for procaspase-3 activators: activators of human procaspase-7; P55210; recombinant procaspase-7, Ac-DEVD-pNA absorbance 405 nm; D23A/D198A/D206A triple mutant, cannot self-cleave; scale: DMSO 0, 5 µM enzyme 100; activation, % at 8.5 µM; 330,000 tested, 0.093% active; AID 463210;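 active = percent activation above the screen-wide mean plus 3 SD, cut at about 25% in these data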
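Material: Procaspase-7 triple mutant (PC-7 D3A) | Quantity: 2 µM procaspase-7 mutant as dispensed | Reagent: DEVD-pNA substrate | Times: 1 h preincubation, 2 h reaction | Technique: 405 nm absorbance of p-nitroaniline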
PLCg1 inh: PLC-gamma1 (human) inhibition, primary screen | inhibition, % at 12.2 µM | 370,000 tested, 0.84% active | purified PLC-gamma1, fluorogenic substrate, fluorescence | AID 720700; in the data active = inhibition above about 9.5%
HGIII-sPLA2 inh: Blocks human group III sPLA2 activity. Q9NZ20. QFRET BODIPY PC-A2 liposome hydrolysis, fluorescence. AID 743126. inhibition, % at 12.2 µM. 370,000 tested, 0.56% active;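 active = inhibition above mean plus 3 SD of compounds lying within the high and low control bounds, cut at about 19% in these data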
Arrestin-AP2 inh: blocks beta-arrestin peptide binding to AP2 adaptin; FITC-arrestin peptide / GST-AP2 beads, flow cytometry; AP2 beta2 appendage carries R879A mutation; inhibition, % at 10 µM; 340,000 tested, 0.31% active; AID 504490;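 active = inhibition above a set limit, near 3 SD of compounds lacking own fluorescence, cut at about 54% in these data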
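Material – GST-tagged AP2 beta2-adaptin appendage (R879A) on 4 µm glutathione beads · Probe or stimulus – fluorescein-tagged arrestin peptide at 50 nM final · Timing – 12 min plus 1 h, RT · Detection – bead flow cytometry, FITC channel · Read-out basis – inhibition as reduced fluorescein signal on beads, percent · Medium – PBS plus Tween 20 (0.05%) and BSA (0.1%)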
PC3 D3A act: activates human procaspase-3, dual activator counter-screen. shares compounds with proCasp7 act. activation, % at 8.5 µM. 290 tested, under 10 active. AID 493114. recombinant PC-3 D3A, Ac-DEVD-pNA absorbance 405 nm; aspartates 9, 28, 175 changed to alanine; 100% = enzyme control;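 active = mean percent activation across triplicates above a set limit taken from the earlier primary procaspase-3 screen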
Procasp7 act: activates human procaspase-7, confirming dual procaspase activators; recombinant procaspase-7, Ac-DEVD-pNA absorbance 405 nm; D23A/D198A/D206A mutant that cannot self-cleave; AID 493115; shares compounds with proCasp7 act; activation, % at 8.5 µM; 290 tested, under 10 active;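 active = mean activation above a set limit carried over from the earlier primary screen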
Each line names hits and unclear results; the compound was inactive in the other large screens (follow-up assays come after a bar, where shown).

Cc1onc(-c2ccccc2)c1C(=O)NC(=S)NNC(=O)c1ccco1	none
O=C(CN1CCOCC1)c1c[nH]c2ccccc12	none
Cn1c2ccccc2c(=O)c2ccc(C#Cc3ccccn3)cc21	proCasp7 act 26.9 (no result: Arrestin-AP2 inh) | PC3 D3A act inactive | Procasp7 act inactive
CCn1nc(NC(=O)c2ccccc2)c2cc3cccc(C)c3nc21	proCasp3 act 53.4, proCasp7 act 49.8 | PC3 D3A act inactive | Procasp7 act inactive
Cc1cccc(-c2cc3nc(-c4ccccc4)cc(N4CCC5(CC4)OCCO5)n3n2)c1	proCasp7 act 30.3 | PC3 D3A act inactive | Procasp7 act inactive
CCC(C)NC(=O)CSc1ccc(NC(C)=O)cc1 (stereo not drawn)	proCasp7 act 39.1 | PC3 D3A act inactive | Procasp7 act inactive
Cc1cccc(C2=NN(c3ccccc3)[C@H](CO)[C@H]2c2ccccc2)c1	proCasp7 act 34.6 (no result: PLC-beta3 inh, PLCg1 inh, HGIII-sPLA2 inh) | PC3 D3A act inactive | Procasp7 act inactive
O=[N+]([O-])c1ccc(Sc2ccncn2)c([N+](=O)[O-])c1	none (no result: proCasp3 act, proCasp7 act, Arrestin-AP2 inh)
CCOC(=O)Cc1nc2ccccc2[nH]1	proCasp7 act 78.5 | PC3 D3A act inactive | Procasp7 act inactive
CN(C)c1nc(-c2cccs2)cc(C(F)(F)F)c1C#N	proCasp7 act 39.0 | PC3 D3A act inactive | Procasp7 act inactive
OC[C@@H]1[C@@H](c2ccc(F)cc2)C(c2ccccc2)=NN1c1ccccc1	proCasp3 act 30.4, proCasp7 act 34.3 | PC3 D3A act inactive | Procasp7 act inactive
COc1ccc(CNC(=O)C(c2ccc(C)o2)N(C(=O)c2snc(C(N)=O)c2N)c2ccccc2OC)cc1 (stereo not drawn)	proCasp7 act 26.3 | PC3 D3A act inactive | Procasp7 act inactive
COc1ccc(C(=O)OCCCN(C)C2CN(Cc3cn(Cc4ccccc4F)nn3)S(=O)(=O)C2)cc1OC (stereo not drawn)	none (no result: proCasp3 act, proCasp7 act, Arrestin-AP2 inh)
NC(=O)c1nsc(C(=O)N(c2ccccc2)C(C(=O)NCc2ccc(F)cc2)c2ccc(O)cc2)c1N (stereo not drawn)	proCasp7 act 157.3 | PC3 D3A act inactive | Procasp7 act inactive
Cn1nc(C(=O)NNC(=O)c2cccc(Cl)c2)c2ccccc2c1=O	proCasp7 act 25.9 | PC3 D3A act inactive | Procasp7 act inactive
C/C(=N\NC(=O)c1cc(-c2ccccc2)nc2ccccc12)c1ccc(Cl)cc1	none (no result: proCasp3 act, proCasp7 act, Arrestin-AP2 inh)
COC(=O)c1cc(-c2ccc(OC)c(OC)c2)c(=O)n2c1CCC2	none (no result: proCasp3 act, proCasp7 act, Arrestin-AP2 inh)
O=C1[C@H]2C(c3ccccc3)=NN(c3ccccc3)[C@H]2C(=O)N1c1ccccc1	proCasp3 act 31.8, proCasp7 act 39.9 | PC3 D3A act inactive | Procasp7 act inactive
COc1ccccc1N(C(=O)c1snc(C(N)=O)c1N)C(C(=O)NC1CCCCC1)c1cccc(OC)c1OC (stereo not drawn)	proCasp7 act 37.1 | PC3 D3A act inactive | Procasp7 act inactive
Cc1ccc(Oc2nc3c(C)cccn3c(=O)c2/C=C(\C#N)C(N)=O)cc1	proCasp3 act 22.2, proCasp7 act 45.6 | PC3 D3A act inactive | Procasp7 act inactive
CN(C)c1ccc(S(=O)(=O)N2CCCCC2)cc1NC(=O)CN1C(=O)NC(C)(c2ccccc2)C1=O (stereo not drawn)	none
COC(=O)c1cc(=O)n2c(sc3ccccc32)c1C#N	proCasp7 act 26.2 | PC3 D3A act inactive | Procasp7 act inactive
Cn1c2ccccc2c(=O)c2cc(C#CC3(O)CCCCC3)ccc21	proCasp3 act 40.9, proCasp7 act 179.9 | PC3 D3A act inactive | Procasp7 act inactive
O=S1(=O)C=CCN1Cc1cn(Cc2ccc(F)cc2)nn1	none (no result: proCasp3 act, proCasp7 act, Arrestin-AP2 inh)
CCOC(=O)C1=C(C)N=c2sc(=Cc3cc(Cl)c(OCC(=O)O)c(Cl)c3)c(=O)n2C1c1cccc(OC)c1 (stereo not drawn)	none (no result: proCasp3 act, proCasp7 act, Arrestin-AP2 inh)
C=CCNC(=S)NNC(=O)c1cc(O)ccc1O	none
O=C(COc1c(Cl)cc(Cl)cc1Cl)N/N=C/c1ccc[nH]1	none (no result: proCasp3 act, proCasp7 act, Arrestin-AP2 inh)
Nc1c(S(=O)(=O)c2cccs2)c2nc3ccccc3nc2n1Cc1cccs1	proCasp3 act 81.6, proCasp7 act 77.7 | PC3 D3A act inactive | Procasp7 act inactive
C/C(N)=C(/C#N)C(=O)CN1C(=O)NC(Cc2c[nH]c3ccccc23)C1=O (stereo not drawn)	none
COC(=O)Cc1ccc(NC(=S)NNC(=O)c2ccccc2Br)cc1	none
COc1ccc(Cl)cc1-c1cc(C(=O)N[C@H](C)c2ccccc2)[nH]n1	none (no result: proCasp3 act, proCasp7 act, Arrestin-AP2 inh)
COC(=O)CCCCC1SCC(NC(=O)OC)C1NC(=O)OC (stereo not drawn)	none
CC(C(=O)OCC(=O)Nc1ccccc1OC(F)F)N1C(=O)C2CC=CCC2C1=O (stereo not drawn)	none (no result: proCasp3 act, proCasp7 act, Arrestin-AP2 inh)
COc1ccccc1-n1cnc(N)c1C(C)=O	none
COc1ccc(NC(=S)N(CCO)Cc2ccccc2)cc1	none (no result: PLC-beta3 inh, PLCg1 inh, HGIII-sPLA2 inh)
CCN1C(=O)N/C(=C/c2ccc(Sc3ccc(C)cc3)o2)C1=O	proCasp3 act 37.8, proCasp7 act 70.5 | PC3 D3A act inactive | Procasp7 act inactive
Cn1c(C(=O)NCCCN2CCN(c3ccccc3F)CC2)cc2c(=O)[nH]c3ccccc3c21	none
COc1ccc2c(-c3ccc(S(N)(=O)=O)cc3)c(-c3ccc(S(C)(=O)=O)cc3)sc2c1	proCasp3 act 23.2, proCasp7 act 43.7 | PC3 D3A act inactive | Procasp7 act inactive
Cc1[nH]nc2c1C(c1c[nH]c3ccccc13)C(C#N)=C(N)O2 (stereo not drawn)	proCasp7 act 29.4 | PC3 D3A act inactive | Procasp7 act inactive
COc1ccccc1C=C1CCc2ccccc2C1=O	none (no result: proCasp3 act, proCasp7 act, Arrestin-AP2 inh)
CCC(=O)NC(c1cccs1)c1cc(Cl)c2cccnc2c1O (stereo not drawn)	none
CC1CCC(CN2C(Nc3ccccc3)=NC[C@@H]2C)CC1 (stereo partly drawn)	none
COc1ccc(OC)c(/C=C/C(=O)Nc2cccc(S(=O)(=O)NC3=NCCCCC3)c2)c1	proCasp3 act 26.4, proCasp7 act 84.5 | PC3 D3A act inactive | Procasp7 act inactive

Bioassay records (PubChem BioAssay)
